ChEMBL document CHEMBL1154212, “Candenatenins A-F, phenolic compounds from the heartwood of Dalbergia candenatensis” (J Nat Prod, 2009)
pIC50: −log10 of the molar value.

Experiments:
Assay type in all cases: functional, cell-based; call rule not given here
HeLa = experiment: Cytotoxicity against human HeLa cells by SRB staining-based fluorescence cytometry; details: for IC50: hela; for pIC50: Homo sapiens, HeLa, read-out: IC50
Summary of the method: (§1)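 Cytotoxicity assay run with camptothecin as the reference anticancer standard.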

MCF7 = experiment: Cytotoxicity against human MCF7 cells by SRB staining-based fluorescence cytometry; details: for IC50: mcf7; for pIC50: Homo sapiens, MCF7, read-out: IC50; summary of the method: as §1
HT-29 = experiment: Cytotoxicity against human HT-29 cells by SRB staining-based fluorescence cytometry; details: for IC50: ht-29; for pIC50: Homo sapiens, HT-29, read-out: IC50; summary of the method: as §1
KB = experiment: Cytotoxicity against human KB cells by SRB staining-based fluorescence cytometry; details: for IC50: kb; for pIC50: Homo sapiens, KB, read-out: IC50; summary of the method: as §1

COc1ccc2c(c1C/C=C(\C)CCC=C(C)C)OC[C@@H]1c3cc4c(cc3O[C@H]21)OCO4 [NUTIDUCOL]
IC50 (HeLa): Not Active
IC50 (MCF7): Not Active
IC50 (HT-29): Not Active
IC50 (KB): Not Active

O=C1C=C[C@](O)(C/C=C/c2ccccc2)CC1 [(1'R)-CANDENATENIN B]
pIC50 (HeLa): 4.25
pIC50 (MCF7): 4.26
pIC50 (HT-29): 4.71
pIC50 (KB): 4.08

COc1ccccc1/C=C/C[C@@]1(O)C=CC(=O)CC1
pIC50 (HeLa): 4.27
pIC50 (MCF7): 4.31
pIC50 (HT-29): 4.75
pIC50 (KB): 4.15

COc1ccc(/C=C/Cc2ccc(O)c(OC)c2OC)cc1O [CANDENATENIN A]
pIC50 (HeLa): 4.10
pIC50 (MCF7): 4.13
pIC50 (HT-29): 4.39
pIC50 (KB): 4.37

COc1ccc([C@@H]2COc3c(ccc(O)c3C/C=C(\C)CCC=C(C)C)C2)cc1
IC50 (HeLa): Not Active
IC50 (MCF7): Not Active
IC50 (HT-29): Not Active
IC50 (KB): Not Active

CC[C@@]1(O)C(=O)OCc2c1cc1n(c2=O)Cc2cc3ccccc3nc2-1 [CAMPTOTHECIN]
pIC50 (HeLa): 5.91
pIC50 (MCF7): 5.91
pIC50 (HT-29): 5.91
pIC50 (KB): 5.91

COc1ccc2c(c1O)OC[C@@H]1c3cc4c(cc3O[C@H]21)OCO4
IC50 (HeLa): Not Active
IC50 (MCF7): Not Active
IC50 (HT-29): Not Active
IC50 (KB): Not Active

CO[C@H]1CC(=O)CC[C@@]1(O)C/C=C/c1ccccc1
pIC50 (HeLa): 4.27
pIC50 (MCF7): 4.36
pIC50 (HT-29): 4.32
pIC50 (KB): 4.07

COc1c(O)ccc([C@@H]2C=Cc3cc(O)ccc3O2)c1OC
IC50 (HeLa): Not Active
IC50 (MCF7): Not Active
IC50 (HT-29): Not Active
IC50 (KB): Not Active

CC(C)=CCC/C(C)=C/Cc1c(O)cc(O)c2c1O[C@H](c1ccc(O)cc1)CC2=O [SOPHORAFLAVANONE A]
IC50 (HeLa): Not Active
IC50 (MCF7): Not Active
IC50 (HT-29): Not Active
IC50 (KB): Not Active

COc1cc(O)c2c(c1)O[C@H](c1ccccc1)[C@@H](O)C2=O
pIC50 (HeLa): 4.10
pIC50 (MCF7): 4.31
pIC50 (HT-29): 4.33
pIC50 (KB): 4.13
